In brackets after ≈: the same amount, converted by molar mass. Activity calls are given as the source filed them. The calls are words filed in the database; no cut-off is given here. Where a SMILES comes first, the peptide text is derived from it. [ ]: non-standard residue; d: D form. The star is where a group is joined. Stearoyl = CCCCCCCCCCCCCCCCCC(=O)*; Palmitoyl = CCCCCCCCCCCCCCCC(=O)*; Lauroyl = CCCCCCCCCCCC(=O)*; Decanoyl = CCCCCCCCCC(=O)*; 3Abz = Nc1cccc(C(=O)O)c1; Orn = NCCC[CH](N)C(=O)O
Experiments:
Bacillus subtilis = experiment: Antibacterial activity against Bacillus subtilis MTCC 2763 after 18 hrs by micro dilution broth assay; assay type: functional; conditions: MTCC 2763, 18 h
Summary of the method: (§1)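 Broth microdilution (modified CLSI): mid-log inoculum at 10^5 CFU/mL in Mueller-Hinton broth; serial 2-fold dilutions of sample in 0.001% acetic acid with 0.2% BSA added. Incubated overnight at 37 °C with agitation; A600 read at 18 h. Drug-free culture and uninoculated broth as controls; triplicate.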

Candida albicans [1] = experiment: Antifungal activity against Candida albicans ATCC 24433 after 48 to 72 hrs by M27-A method; assay type: functional
Summary of the method: (§2)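 Fungi at 2.5×10^3 cfu/mL in RPMI 1640 (L-glutamine, no glucose or NaHCO3, buffered pH 7.0 with 0.165 M MOPS), mixed 1:1 with serial 2-fold aqueous dilutions. Incubated at 37 °C with shaking, 24 h for Aspergillus, 48-72 h for Candida and Cryptococcus; A600 read. MIC taken as lowest concentration with no growth.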

Cryptococcus neoformans = experiment: Antifungal activity against Cryptococcus neoformans ATCC 2344 after 48 to 72 hrs by M27-A method; assay type: functional; summary of the method: as §2
Candida albicans [2] = experiment: Antifungal activity against fluconazole-resistant Candida albicans PGI/ DML0109 clinical isolate after 48 to 72 hrs by M27-A method; assay type: functional
Summary of the method: (§3)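 Fungi at 2.5×10^3 cfu/mL in RPMI 1640 (L-glutamine, no glucose or NaHCO3, pH 7.0 with 0.165 M MOPS). Mixed 1:1 with serial 2-fold dilutions in water, incubated at 37 °C with shaking, 24 h for A. fumigatus and 48–72 h for C. albicans. Growth read by absorbance at 600 nm. MIC taken as the lowest concentration with no growth.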

Aspergillus fumigatus [3] = experiment: Antifungal activity against Aspergillus fumigatus ATCC 42203 after 24 hrs by M27-A method; assay type: functional; conditions: ATCC 42203, 24 h; summary of the method: as §2
Escherichia coli [4] = experiment: Antibacterial activity against Escherichia coli MTCC 0723 after 18 hrs by micro dilution broth assay; assay type: functional; conditions: MTCC 0723, 18 h; summary of the method: as §1
Staphylococcus aureus [5] = experiment: Antibacterial activity against Staphylococcus aureus MTCC 3160 after 18 hrs by micro dilution broth assay; assay type: functional; conditions: MTCC 3160, 18 h; summary of the method: as §1
Escherichia coli [6] = experiment: Antibacterial activity against imipenem-resistant Escherichia coli PGI/ DML02292 clinical isolate after 18 hrs by micro dilution broth assay; assay type: functional; conditions: PGI/ DML02292, 18 h
Pseudomonas aeruginosa = experiment: Antibacterial activity against Pseudomonas aeruginosa MTCC 2295 after 18 hrs by micro dilution broth assay; assay type: functional; conditions: MTCC 2295, 18 h; summary of the method: as §1
Aspergillus niger = experiment: Antifungal activity against Aspergillus niger ATCC 64028 after 24 hrs by M27-A method; assay type: functional; conditions: ATCC 64028, 24 h; summary of the method: as §2
Aspergillus fumigatus [7] = experiment: Antifungal activity against fluconazole-resistant Aspergillus fumigatus IGMC/LM1/0336 after 24 hrs by M27-A method; assay type: functional; conditions: IGMC/LM1/0336, 24 h; summary of the method: as §3
Staphylococcus aureus [8] = experiment: Antibacterial activity against methicillin-resistant Staphylococcus aureus PGI/ DML03149 clinical isolate after 18 hrs by micro dilution broth assay; assay type: functional; conditions: PGI/ DML03149, 18 h
[9] = Hemolytic activity in human RBCs; assay type: ADME, cell-based, Erythrocyte; conditions: red blood cells (RBCs)
Summary of the method: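 Washed fresh human erythrocytes, 4% (v/v) in PBS (35 mM phosphate, 150 mM NaCl, pH 7.2), mixed 1:1 with 2-fold dilutions in PBS. Incubated 1 h at 37 °C without agitation, then centrifuged at 1000 g for 5 min. Supernatant hemoglobin read at 440 nm; % hemolysis = 100(A−A0)/(At−A0).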

[10] = Therapeutic index, ratio of HC50 for human RBCs to MIC for Escherichia coli MTCC 0723; conditions: red blood cells (RBCs), read-out: TI
[11] = Therapeutic index, ratio of HC50 for human RBCs to MIC for Staphylococcus aureus MTCC 3160; conditions: red blood cells (RBCs), read-out: TI
[12] = Membrane permeabilization activity assessed as release of calcein from PC/PE/PI/ergosterol liposomes at 20 ug/ml after 5 mins by spectrofluorimetry; assay type: ADME
Summary of the method: (§4)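 Calcein-loaded LUVs, PE/PG (bacterial mimic) or PC/PE/PI/ergosterol (fungal mimic), exposed to 1-20 μg/mL for 5 min before fluorescence reading. Triton X-100 in Tris-HCl/NaCl/EDTA buffer sets 100% leakage; % leakage = 100(F−F0)/(Ft−F0). Run in triplicate, two independent experiments, mean ± SD.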

[13] = Membrane permeabilization activity assessed as release of calcein from PC/PE/PI/ergosterol liposomes at 4 ug/ml after 5 mins by spectrofluorimetry; assay type: ADME; summary of the method: as §4
[14] = Membrane permeabilization activity assessed as release of calcein from PE/PG liposomes at 20 ug/ml after 5 mins by spectrofluorimetry; assay type: ADME; summary of the method: as §4
[15] = Membrane permeabilization activity assessed as release of calcein from PE/PG liposomes at 4 ug/ml after 5 mins by spectrofluorimetry; assay type: ADME; summary of the method: as §4
Aspergillus fumigatus [16] = experiment: Membrane disruption effect in Aspergillus fumigatus ATCC 42203 assessed as surface blebs and aggregation at 4 times MIC by scanning electron microscopy; assay type: functional, organism-based

SMILES | MIC (Bacillus subtilis) [µg/mL] | MIC (Candida albicans [1]) [µg/mL] | MIC (Cryptococcus neoformans) [µg/mL] | MIC (Candida albicans [2]) [µg/mL] | MIC (Aspergillus fumigatus [3]) [µg/mL] | MIC (Escherichia coli [4]) [µg/mL] | MIC (Staphylococcus aureus [5]) [µg/mL] | MIC (Escherichia coli [6]) [µg/mL] | MIC (Pseudomonas aeruginosa) [µg/mL] | MIC (Aspergillus niger) [µg/mL] | MIC (Aspergillus fumigatus [7]) [µg/mL] | MIC (Staphylococcus aureus [8]) [µg/mL] | HC50 [9] [µg/mL] | selectivity ratio [10] | selectivity ratio [11] | Activity [12] [%] | Activity [13] [%] | Activity [14] [%] | Activity [15] [%] | Activity (Aspergillus fumigatus [16])
CCCCCCCCCC(=O)Nc1cccc(C(=O)NC(CCCN)C(=O)NC(CCCN)C(=O)NC(CCCN)C(N)=O)c1 (stereo unspecified) | 125 (≈ 198 µM) | 62.5 (≈ 98.8 µM) | 75 (≈ 119 µM) | 75 (≈ 119 µM) | 31.5 (≈ 49.8 µM) | 62.5 (≈ 98.8 µM) | 31.2 (≈ 49.3 µM) | 70 (≈ 111 µM) | 50 (≈ 79 µM) | 50 (≈ 79 µM) | 30 (≈ 47.4 µM) | 50 (≈ 79 µM) | > 1000 | – | – | – | – | – | – | –
CCCCCCCCCCCC(=O)Nc1cccc(C(=O)NC(CCCN)C(=O)NC(CCCN)C(=O)NC(CCCN)C(N)=O)c1 (stereo unspecified) | 100 (≈ 151 µM) | 15.5 (≈ 23.5 µM) | 12.5 (≈ 18.9 µM) | 15 (≈ 22.7 µM) | 10 (≈ 15.1 µM) | 12.5 (≈ 18.9 µM) | 6.25 (≈ 9.46 µM) | 10.5 (≈ 15.9 µM) | 4.5 (≈ 6.81 µM) | 15 (≈ 22.7 µM) | 12.5 (≈ 18.9 µM) | 12 (≈ 18.2 µM) | 900 | 72 | 144 | – | – | – | – | –
CCCCCCCCCCCCCC(=O)Nc1cccc(C(=O)NC(CCCN)C(=O)NC(CCCN)C(=O)NC(CCCN)C(N)=O)c1 (stereo unspecified) | 15.5 (≈ 22.5 µM) | 5.5 (≈ 7.98 µM) | 10 (≈ 14.5 µM) | 6.25 (≈ 9.07 µM) | 4.5 (≈ 6.53 µM) | 2.25 (≈ 3.27 µM) | 3.1 (≈ 4.5 µM) | 4 (≈ 5.81 µM) | 2.5 (≈ 3.63 µM) | 5 (≈ 7.26 µM) | 6.25 (≈ 9.07 µM) | 4.5 (≈ 6.53 µM) | 750 | 333 | 242 | – | – | – | – | –
CCCCCCCCCCCCCCCC(=O)Nc1cccc(C(=O)NC(CCCN)C(=O)NC(CCCN)C(=O)NC(CCCN)C(N)=O)c1 (stereo unspecified) | 20 (≈ 27.9 µM) | 3 (≈ 4.18 µM) | 3.5 (≈ 4.88 µM) | 3.5 (≈ 4.88 µM) | 3.5 (≈ 4.88 µM) | 3.5 (≈ 4.88 µM) | 5 (≈ 6.97 µM) | 4.5 (≈ 6.28 µM) | 5.5 (≈ 7.67 µM) | 4.25 (≈ 5.93 µM) | 5 (≈ 6.97 µM) | 5 (≈ 6.97 µM) | 450 | 129 | 90 | – | – | – | – | –
CCCCCCCCCCCCCCCCCC(=O)Nc1cccc(C(=O)NC(CCCN)C(=O)NC(CCCN)C(=O)NC(CCCN)C(N)=O)c1 (stereo unspecified) | 25 (≈ 33.6 µM) | 2.25 (≈ 3.02 µM) | 6.5 (≈ 8.72 µM) | 2 (≈ 2.68 µM) | 2 (≈ 2.68 µM) | 6.25 (≈ 8.39 µM) | 12.5 (≈ 16.8 µM) | 7.5 (≈ 10.1 µM) | 10 (≈ 13.4 µM) | 3.5 (≈ 4.7 µM) | 2.5 (≈ 3.36 µM) | 10.5 (≈ 14.1 µM) | 250 | 40 | 20 | – | – | – | – | –
CCCCCCCCCC(=O)Nc1cccc(C(=O)NC(CCCN)C(=O)NC(CCCN)C(=O)NC(CCCN)C(=O)NC(CCCN)C(N)=O)c1 (stereo unspecified) ({Decanoyl-3Abz}-[Orn][Orn][Orn][Orn]-NH2; configuration not given here) | 100 (≈ 134 µM) | 50 (≈ 66.9 µM) | 50 (≈ 66.9 µM) | 50 (≈ 66.9 µM) | 25 (≈ 33.5 µM) | 17.5 (≈ 23.4 µM) | 20 (≈ 26.8 µM) | 25 (≈ 33.5 µM) | 25 (≈ 33.5 µM) | 31.5 (≈ 42.2 µM) | 25 (≈ 33.5 µM) | 35 (≈ 46.9 µM) | 1000 | 57.1 | 50 | 45 | 17 | 67 | 11 | –
CCCCCCCCCCCC(=O)Nc1cccc(C(=O)NC(CCCN)C(=O)NC(CCCN)C(=O)NC(CCCN)C(=O)NC(CCCN)C(N)=O)c1 (stereo unspecified) ({Lauroyl-3Abz}-[Orn][Orn][Orn][Orn]-NH2; configuration not given here) | 15.5 (≈ 20 µM) | 5.5 (≈ 7.1 µM) | 10.5 (≈ 13.5 µM) | 7.5 (≈ 9.68 µM) | 5 (≈ 6.45 µM) | 1.5 (≈ 1.94 µM) | 2.5 (≈ 3.23 µM) | 5.5 (≈ 7.1 µM) | 1.5 (≈ 1.94 µM) | 6.25 (≈ 8.06 µM) | 5.5 (≈ 7.1 µM) | 3.25 (≈ 4.19 µM) | 750 | 500 | 300 | – | – | – | – | –
CCCCCCCCCCCCCCCC(=O)Nc1cccc(C(=O)NC(CCCN)C(=O)NC(CCCN)C(=O)NC(CCCN)C(=O)NC(CCCN)C(N)=O)c1 (stereo unspecified) ({Palmitoyl-3Abz}-[Orn][Orn][Orn][Orn]-NH2; configuration not given here) | 20 (≈ 24.1 µM) | 2 (≈ 2.41 µM) | 5 (≈ 6.02 µM) | 3.5 (≈ 4.21 µM) | 1.5 (≈ 1.8 µM) | 2 (≈ 2.41 µM) | 3 (≈ 3.61 µM) | 3.5 (≈ 4.21 µM) | 3.1 (≈ 3.73 µM) | 3.1 (≈ 3.73 µM) | 3.5 (≈ 4.21 µM) | 5 (≈ 6.02 µM) | 350 | 175 | 117 | – | – | – | – | –
CCCCCCCCCCCCCCCCCC(=O)Nc1cccc(C(=O)NC(CCCN)C(=O)NC(CCCN)C(=O)NC(CCCN)C(=O)NC(CCCN)C(N)=O)c1 (stereo unspecified) ({Stearoyl-3Abz}-[Orn][Orn][Orn][Orn]-NH2; configuration not given here) | 12.5 (≈ 14.5 µM) | 1.5 (≈ 1.75 µM) | 5.5 (≈ 6.4 µM) | 2 (≈ 2.33 µM) | 1.5 (≈ 1.75 µM) | 3.5 (≈ 4.07 µM) | 10 (≈ 11.6 µM) | 5 (≈ 5.82 µM) | 6.25 (≈ 7.27 µM) | 1.5 (≈ 1.75 µM) | 2 (≈ 2.33 µM) | 10.5 (≈ 12.2 µM) | 200 | 57.1 | 20 | 89 | 57 | 84 | 44 | Active
C[C@@H]1[C@H](O)[C@@H](C)/C=C/C=C/C=C/C=C/C=C/C=C/C=C/[C@H](O[C@@H]2O[C@H](C)[C@@H](O)[C@H](N)[C@@H]2O)C[C@@H]2O[C@](O)(C[C@@H](O)C[C@@H](O)[C@H](O)CC[C@@H](O)C[C@@H](O)CC(=O)O[C@H]1C)C[C@H](O)[C@H]2C(=O)O [AMPHOTERICIN B] | – | 0.5 (≈ 0.541 µM) | 0.3 (≈ 0.325 µM) | 0.7 (≈ 0.758 µM) | 0.3 (≈ 0.325 µM) | – | – | – | – | 0.5 (≈ 0.541 µM) | 0.9 (≈ 0.974 µM) | – | – | – | – | – | – | – | – | –
O=C(O)c1cn(C2CC2)c2cc(N3CCNCC3)c(F)cc2c1=O [CIPROFLOXACIN] | 0.5 (≈ 1.51 µM) | – | – | – | – | – | 0.2 (≈ 0.604 µM) | – | 0.3 (≈ 0.905 µM) | – | – | – | – | – | – | – | – | – | – | –
